KLK7 zymogen act: proKLK7 zymogen activators, primary screen, biochemical, fluorescence intensity; Kallikrein-7 (Homo sapiens), P49862; activation, % at 7 µM; 370,000 tested, 0.9% active; purified proKLK7, EDANS-DABCYL substrate fluorescence; 100% is mature enzyme control, 0% vehicle;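 active = activation above the mean of all tested compounds plus 3 SD, computed per campaign excluding outliers beyond control limits, cut at about 13% in these data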
proCasp3 act: activators of human procaspase-3 D3A mutant, primary screen, biochemical, absorbance, PC-3 D3A mutant, single concentration | activation, % at 8.5 µM | 330,000 tested, 0.11% active | Caspase-3 (Homo sapiens), P42574 | recombinant procaspase-3 D3A, Ac-DEVD-pNA absorbance 405 nm;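 active = activation above the mean of all tested compounds plus 3 SD, cut at about 21% in these data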;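 also: 0% = DMSO alone and 100% = DMSO wells spiked with extra 5 µM PC-3 D3A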
Target sequence (P42574 whole entry D9A/D28A/D175A): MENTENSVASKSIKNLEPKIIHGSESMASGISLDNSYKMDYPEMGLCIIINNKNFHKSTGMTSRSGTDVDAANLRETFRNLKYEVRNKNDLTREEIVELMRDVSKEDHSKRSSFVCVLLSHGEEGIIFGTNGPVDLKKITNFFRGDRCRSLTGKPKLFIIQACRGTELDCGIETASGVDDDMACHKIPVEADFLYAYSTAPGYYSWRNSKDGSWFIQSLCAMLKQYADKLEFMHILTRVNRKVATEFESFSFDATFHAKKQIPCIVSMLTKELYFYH
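Assay system: Procaspase-3 D3A mutant, all three cleavage aspartates alanine. Buffer or medium: Zinc-free HEPES saline buffer with Triton X-100. Times: 1 h compound preincubation, 2 h substrate hydrolysis at 25 °C. Measured by: 405 nm absorbance of p-nitroaniline, reads at 0 and 120 min. Read-out basis: percent activation relative to control range. Replicates: singlicate.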
Neddylation inh: inhibitors of cullin neddylation, primary screen, biochemical, TR-FRET, uHTS, NAE and Ubc12; 360,000 tested, 0.58% active; NEDD8-conjugating enzyme Ubc12 (Homo sapiens) + NEDD8-activating enzyme E1 regulatory …; calls only at 25 µM; in the data active = inhibition above about 36%
proCasp7 act: procaspase-7 activators, primary screen, counter-screen for procaspase-3 activator project, biochemical, absorbance, HTS, human; Caspase-7 (Homo sapiens), P55210; recombinant procaspase-7, Ac-DEVD-pNA absorbance 405 nm; D23A/D198A/D206A triple mutant, cannot self-cleave; scale: DMSO 0, 5 µM enzyme 100; activation, % at 8.5 µM; 330,000 tested, 0.093% active; AID 463210, 2010;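 active = percent activation above the screen-wide mean plus 3 SD, cut at about 25% in these data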
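Assay system: Uncleavable procaspase-7 mutant enzyme; Input: 2 µM procaspase-7 mutant as dispensed; Also added: DEVD-pNA substrate; Medium: Zinc-free HEPES pH 7.4 with 300 mM NaCl, 0.01% Triton X-100; Timing: 1 h compound preincubation, 2 h substrate cleavage, 25 °C; Measured by: Epi-absorbance of released pNA at 405 nm, two timepoints.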
Neddyl conf: blockade of NEDD8 conjugation to cullin – biochemical, TR-FRET, single concentration, confirmation | shares compounds with Neddylation inh | TR-FRET cullin neddylation biochemical assay | calls only at 25 µM | 1,800 tested, 13% active | AID 652217, 2013; in the data active = inhibition above about 40%;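 also: neddylation substrate is the cullin 1 ring ligase complex with SKP2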
Numbers without * were called inactive; i = inactive; nt = no result shown; + = active, no number. The list is not random: actives were taken first. Their share in the collection is about 1.6%.

SMILES	KLK7 zymogen act	proCasp3 act	Neddylation inh	proCasp7 act	Neddyl conf
Cc1cc(C(=O)O)ccc1-c1ccc(/C=C2\NC(=O)N(Cc3ccccc3Cl)C2=O)o1	nt	-6.3	nt	2.8	nt
O=S(=O)(c1cccs1)N1CN(Cc2cccs2)c2nc3ccccc3nc21	0.2	4.1	+	6.7	nt
CCC(=O)Nc1nn(C)c2nc3c(C)cccc3cc12	2.7	-3.2	nt	3.2	nt
NC(N)=N/N=C/c1ccc2cccc(OCc3ccccc3)c2n1	12.2	-20.8	+	1.6	nt
Clc1ccc(OCCCCCN2CCOCC2)cc1	-0.6	1.6	i	-5.8	nt
C[C@H](CO)N1C[C@H](C)[C@@H](CN(C)C(=O)c2ccc3ccn(C)c3c2)OCc2cn(nn2)CCCC1=O	0.4	nt	i	nt	nt
Cc1cc(=O)oc2cc(OCC(=O)Nc3c(C)n(C)n(-c4ccccc4)c3=O)c(Cl)cc12	1.3	nt	+	nt	i
Cc1cccc(NC(=O)c2cnn(-c3ccccc3)c2C)c1C	-0.3	1.6	i	0.0	nt
N#C/C(=C/c1ccco1)C(N)=S	-0.3	-19.6	+	-28.3	i
CCc1ccccc1N(CC(=O)NCc1ccco1)C(=O)c1snc(C(N)=O)c1N	4.5	-9.5	+	-1.0	nt
O=C(NN=Cc1ccc(O)cc1O)c1ccccc1NS(=O)(=O)c1cccs1	-5.0	-22.5	+	-20.6	nt
Cc1ccc(NC(=O)C2CCN(c3nnc(-n4cccc4)s3)CC2)c(C)c1	0.0	nt	nt	nt	nt
Nc1nonc1-n1nnc(C(=O)N/N=C/c2ccc3c(c2)OCO3)c1CSc1ccccc1	0.3	-1.9	+	9.2	i
COc1ccc(-c2cc(C(F)F)n3ncc(C(=O)N4CCN5CCCC5C4)c3n2)cc1 (stereo not given)	23.8*	1.6	nt	-6.2	nt
OCCN1CCCC12CCC(c1ccccc1)CC2 (stereo not given)	0.2	nt	nt	nt	nt
O=c1oc2cc(OCc3c(F)cccc3Cl)ccc2cc1-c1ccccn1	-5.9	-3.3	i	11.5	nt
Cc1nc2ccccc2c(=O)n1CCCN1CCOCC1	0.4	4.7	+	3.1	i
CSc1nc(N)c2c3c(sc2n1)CN(C)CC3	-0.9	-1.2	+	0.7	i
COc1cc(/C=N/NC(=O)c2nnn(-c3nonc3N)c2C(C)C)ccc1OCc1ccccc1	-0.3	3.5	+	-15.9	i
N#Cc1nc(-c2ccco2)oc1N1CCc2ccccc2C1	-0.3	1.7	+	6.0	i
CCOC(=O)N1CCN(C(=O)C[C@@H]2C(=O)N3CCCC4=C3[C@@]2(C(=O)OCC)CCC4)CC1	0.1	nt	nt	nt	nt
COc1ccc(C2CC(C(C)(C)C)=NN2c2ccc(S(N)(=O)=O)cc2)cc1 (stereo not given)	-2.2	11.2	i	8.5	nt
COc1cc(C(=O)Nn2cnnc2)ccc1OC(F)F	-0.4	-4.6	i	3.3	nt
COc1ccccc1-c1cc(C(=O)NCCN2CCOCC2)no1	-0.2	3.4	i	-6.8	nt
CCCC[n+]1ccn(-c2nc3ccccc3nc2[N-]S(=O)(=O)c2ccccc2)c1	-0.4	-4.3	i	4.5	nt
SMILES	KLK7 zymogen act	proCasp3 act	Neddylation inh	proCasp7 act	Neddyl conf
c1ccc(-c2cc(-c3nnc4sc(Cc5cccs5)nn34)[nH]n2)cc1	-0.3	nt	nt	nt	nt
CN(C)c1ccc(/C=C/c2c([N+](=O)[O-])c(=O)n(C)c(=O)n2C)cc1	2.5	nt	+	nt	i
O=C(NCCOc1ccccc1)C1Nc2ccc(C(F)(F)F)cc2C2c3ccccc3CC12 (stereo not given)	0.2	5.2	i	-0.1	nt
Nc1ccc2oc3ccccc3c2c1	-0.5	3.0	+	8.0	i
C[C@@H]1CN(c2ccc(N3CCNC[C@@H]3C)cc2C#N)CCN1Cc1ccccc1	4.1	nt	nt	nt	nt
COc1ccccc1NS(=O)(=O)c1cccc(C(=O)N/N=C/c2ccc(OCC(=O)O)cc2)c1	-0.2	-1.8	i	6.0	nt
C=CCN(CC#Cc1ccccc1)Cc1ccc(OC)cc1	-0.3	nt	nt	nt	nt
Nc1cc(N)cc(-c2nc3ccccc3[nH]2)c1	-0.5	-0.5	+	9.7	nt

Screens as filed in PubChem BioAssay.
